Data as given in PMC5856607 (Journal of pharmaceutical sciences, 2017).
Read-outs that look alike come from different tables or passages of the source.

Key:
Caco-2 cells [1] = details: % of dose, cited from earlier work
Caco-2 cells [2] = type: in vitro ADME, human; details: for total CDF production, % of the CDFDA dose / fraction of CDF present in the apical compartment: mean ± standard deviation; for fraction of CDF in the basolateral compartment / fraction of CDF in the cell compartment at 120-minutes: average
[3] = CDFDA hydrolysis in transport buffer; type: physicochemical; details: 37°C
Caco-2 cells [4] = type: in vitro ADME, human; details: for Clhydrolysis, intracellular hydrolysis of CDFDA, parameter estimate (% RSE) / Clcdf,ap, efflux clearance of CDF across the apical membrane, parameter estimate (% RSE) / Clcdf,bl, efflux clearance of CDF across the basolateral membrane, parameter estimate (% RSE): control; for β-adjustment factor for enhancement of CDFDA hydrolysis clearance (Clhydrolysis), estimate (% RSE): Equation 2; for model predicted effect on CDF clearance across the apical membrane: co-exposure with agent; for β-adjustment factor for enhancement of basolateral membrane clearance (Clcdf,bl), estimate (% RSE): Equation 2, agent 10, 30, 100 μM
[5] = test system: CDFDA hydrolysis in Caco-2 cell homogenates; details: cited from earlier work; for effect on CDFDA hydrolysis in Caco-2 cell homogenates: 100 μM
[6] = test system: canalicular membrane of rat hepatocytes; details: cited from earlier work
Caco-2 cells [7] = assay: CDF transport across Caco-2 monolayers following CDF dosing; type: in vitro ADME, human
In short: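 Caco-2 cells (passages 32–58) were grown 18–24 days on collagen-coated 0.4 μm PTFE Transwells. They were pre-incubated 30 min in pH 7.4 transport buffer with 0.1% DMSO/0.1% ethanol, then given 5 μM CDF apically or basolaterally at 37°C with 150 rpm shaking. CDF was quantified against 7.8–1000 nM standards. Clearance = transport rate/mean initial–final donor concentration. A two-compartment passive paracellular population model was fitted by QRPEM, 13 filters per direction.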

[8] = cited from earlier work
Caco-2 cells [9] = details: contemporaneous studies; cited from earlier work
[10] = apical 5 μM CDFDA alone (Control)
[11] = basolateral 5 μM CDFDA alone (Control)
[12] = basolateral dosing 5 μM CDFDA, 500 simulations
[13] = apical 5 μM CDFDA with 100 μM agent
[14] = apical 5 μM CDFDA with 100 μM agent, 9 filters
[15] = basolateral 5 μM CDFDA with 100 μM agent
[16] = basolateral 5 μM CDFDA with 100 μM agent, 9 filters
[17] = control experiments, CDFDA dosing
[18] = apical dosing 5 μM CDFDA, 500 simulations

## CC(C)(C)C(=O)OCOP(=O)(COCCn1cnc2c(N)ncnc21)OCOC(=O)C(C)(C)C [adefovir dipivoxil]
Caco-2 cells [1]; apical dosing
  total metabolite production: 93%
Caco-2 cells [1]; basolateral dosing
  total metabolite production: 34%

## CDF diacetate [CDFDA]
Caco-2 cells [2]; [10]
  AB Donor (apical) CDF at 120 minutes, mean: 101 pmoles/well
  AB Intracellular CDF at 120 minutes, mean: 29 pmoles/well
Caco-2 cells [2]; apical 5 μM CDFDA alone (Control), 48 filters
  AB directional CDF flux, mean: 0.28 pmol/min
Caco-2 cells [2]; apical dosing
  total CDF production, % of the CDFDA dose: 6.7 ± 3.10%
Caco-2 cells [2]; [11]
  BA Donor (basolateral) CDF at 120 minutes, mean: 143 pmoles/well
  BA Intracellular CDF at 120 minutes, mean: 83 pmoles/well
Caco-2 cells [2]; basolateral 5 μM CDFDA alone (Control), 48 filters
  BA directional CDF flux, mean: 0.81 pmol/min
Caco-2 cells [2]; basolateral dosing
  total CDF production, % of the CDFDA dose: 4.3 ± 1.21%
[3]
  half-life of CDFDA hydrolysis in transport buffer: > 100 h
[3]; translated from half-life
  clearance of CDFDA hydrolysis in transport buffer: 3e-07 mL/min
Caco-2 cells [4]
  fold larger CDFDA hydrolysis clearance for basolateral versus apical dosing: 1.8 fold
Caco-2 cells [4]; apical dosing 5 μM CDFDA
  Clhydrolysis, intracellular hydrolysis of CDFDA, parameter estimate (% RSE): 8.2 × 10^−4 (<0.1) mL/min
Caco-2 cells [4]; [12]
  Clhydrolysis, bootstrap analysis median (90% confidence interval): 1.6 × 10^−3 (1.2 – 1.9 × 10^−3) mL/min
Caco-2 cells [4]; basolateral dosing 5 μM CDFDA
  Clhydrolysis, intracellular hydrolysis of CDFDA, parameter estimate (% RSE): 1.5 × 10^−3 (0.1) mL/min

## O=c1c(-c2ccc(O)cc2)coc2cc(O)cc(O)c12 [Genistein]
Caco-2 cells [2]; [13]
  AB Donor (apical) CDF at 120 minutes, mean: 301 pmoles/well
  AB Intracellular CDF at 120 minutes, mean: 85 pmoles/well
Caco-2 cells [2]; [14]
  AB directional CDF flux, mean: 1.25 pmol/min
Caco-2 cells [2]; [15]
  BA Donor (basolateral) CDF at 120 minutes, mean: 427 pmoles/well
  BA Intracellular CDF at 120 minutes, mean: 134 pmoles/well
Caco-2 cells [2]; [16]
  BA directional CDF flux, mean: 2.68 pmol/min
[5]
  effect on CDFDA hydrolysis observed in vitro: stimulation of CDFDA hydrolysis
Caco-2 cells [4]; CDFDA dosing, genistein exposure
  model predicted effect on CDF efflux: no predicted effects
Caco-2 cells [4]; apical CDFDA dosing
  β-adjustment factor for enhancement of CDFDA hydrolysis clearance (Clhydrolysis), estimate (% RSE): 6.9 × 10^−3 (<0.1)
Caco-2 cells [4]; basolateral CDFDA dosing
  β-adjustment factor for enhancement of CDFDA hydrolysis clearance (Clhydrolysis), estimate (% RSE): 2.8 × 10^−2 (0.6)

## Glyceollin
Caco-2 cells [2]; [13]
  AB Donor (apical) CDF at 120 minutes, mean: 95 pmoles/well
  AB Intracellular CDF at 120 minutes, mean: 15 pmoles/well
Caco-2 cells [2]; [14]
  AB directional CDF flux, mean: 0.63 pmol/min
Caco-2 cells [2]; [15]
  BA Donor (basolateral) CDF at 120 minutes, mean: 187 pmoles/well
  BA Intracellular CDF at 120 minutes, mean: 30 pmoles/well
Caco-2 cells [2]; [16]
  BA directional CDF flux, mean: 0.53 pmol/min
[5]
  effect on CDFDA hydrolysis in Caco-2 cell homogenates: no effect
Caco-2 cells [4]; CDFDA dosing
  model predicted effect on CDF clearance across the apical membrane: no effect on apical membrane clearance
Caco-2 cells [4]; apical CDFDA dosing
  β-adjustment factor for enhancement of basolateral membrane clearance (Clcdf,bl), estimate (% RSE): 2.2 × 10^−2 (<0.1)
Caco-2 cells [4]; basolateral CDFDA dosing
  β-adjustment factor for enhancement of basolateral membrane clearance (Clcdf,bl), estimate (% RSE): 1.8 × 10^−2 (2.9)

## CN(C)C(=O)CCSC(SCCC(=O)O)c1cccc(/C=C/c2ccc3ccc(Cl)cc3n2)c1 (stereo not shown) [MK-571]
Caco-2 cells [2]; CDFDA dosing, control approximately 3
  basolateral to apical dosing CDF flux ratio in the presence of MK-571: ~0.8
Caco-2 cells [2]; [13]
  AB Donor (apical) CDF at 120 minutes, mean: 115 pmoles/well
  AB Intracellular CDF at 120 minutes, mean: 15 pmoles/well
Caco-2 cells [2]; [14]
  AB directional CDF flux, mean: 0.51 pmol/min
Caco-2 cells [2]; [15]
  BA Donor (basolateral) CDF at 120 minutes, mean: 249 pmoles/well
  BA Intracellular CDF at 120 minutes, mean: 26 pmoles/well
Caco-2 cells [2]; [16]
  BA directional CDF flux, mean: 0.39 pmol/min
[5]
  effect on CDFDA hydrolysis in Caco-2 cell homogenates: no effect
Caco-2 cells [4]; 100 μM MK-571, the highest concentration evaluated
  fold increase of basolateral membrane CDF clearance: up to 2 fold
Caco-2 cells [4]; CDFDA dosing
  model predicted effect on CDF clearance across the apical membrane: not altered
Caco-2 cells [4]; apical CDFDA dosing
  β-adjustment factor for enhancement of basolateral membrane clearance (Clcdf,bl), estimate (% RSE): 1.7 × 10^−2 (<0.1)
Caco-2 cells [4]; basolateral CDFDA dosing
  β-adjustment factor for enhancement of basolateral membrane clearance (Clcdf,bl), estimate (% RSE): 2.4 × 10^−2 (0.4)

## 5 (and 6)-Carboxy-2′,7′-Dichloroflourescein [CDF]
Caco-2 cells [2]; apical CDFDA dosing
  fraction of CDF in the basolateral compartment: 1.1%
  fraction of CDF in the cell compartment at 120-minutes: 1.5%
Caco-2 cells [2]; apical CDFDA dosing, n = 16 occasions
  fraction of CDF present in the apical compartment: 4.0 ± 2.33%
Caco-2 cells [2]; basolateral CDFDA dosing
  fraction of CDF in the basolateral compartment: 1.0%
  fraction of CDF in the cell compartment at 120-minutes: 1.3%
  fraction of CDF present in the apical compartment: 1.9 ± 1.24%
Caco-2 cells [2]; [17]
  mean ratio of CDF cell content, basolateral versus apical dosing: 2.9
  mean ratio of CDF flux, basolateral versus apical dosing: 2.9
[6]; read-out: Km, high affinity state, Sprague-Dawley rats
  Km: 3 µM
[6]; read-out: Km, high affinity state, Wistar rats
  Km: 9 µM
[6]; read-out: Km, low affinity state, Sprague-Dawley rats
  Km: 192 µM
[6]; read-out: Km, low affinity state, Wistar rats
  Km: 69 µM
Caco-2 cells [4]; Equations 3a–b with 3-compartment model estimates
  ratio of basolateral to apical dosing transcellular CDF clearance: 2.9
Caco-2 cells [4]; apical CDFDA dosing
  simulated intracellular CDF concentration, average: 10 µM
Caco-2 cells [4]; [18]
  Clcdf,ap, bootstrap analysis median (90% confidence interval): 2.2 × 10^−5 (1.7 – 2.6 × 10^−5) mL/min
  Clcdf,bl, bootstrap analysis median (90% confidence interval): 1.3 × 10^−5 (1.2 – 1.4 × 10^−5) mL/min
Caco-2 cells [4]; apical dosing 5 μM CDFDA
  Clcdf,ap, efflux clearance of CDF across the apical membrane, parameter estimate (% RSE): 8.4 × 10^−5 (<0.1) mL/min
  Clcdf,bl, efflux clearance of CDF across the basolateral membrane, parameter estimate (% RSE): 5.6 × 10^−5 (0.1) mL/min
Caco-2 cells [4]; basolateral CDFDA dosing
  simulated intracellular CDF concentration, average: 24 µM
Caco-2 cells [4]; [12]
  Clcdf,ap, bootstrap analysis median (90% confidence interval): 8.3 × 10^−5 (7.1 – 10.8 × 10^−5) mL/min
  Clcdf,bl, bootstrap analysis median (90% confidence interval): 5.1 × 10^−5 (3.8 – 6.7 × 10^−5) mL/min
Caco-2 cells [4]; basolateral dosing 5 μM CDFDA
  Clcdf,ap, efflux clearance of CDF across the apical membrane, parameter estimate (% RSE): 8.5 × 10^−5 (0.2) mL/min
  Clcdf,bl, efflux clearance of CDF across the basolateral membrane, parameter estimate (% RSE): 5.2 × 10^−5 (0.2) mL/min
Caco-2 cells [4]; following both apical and basolateral dosing
  fold larger apical versus basolateral membrane CDF clearance: approximately 1.5 fold
Caco-2 cells [7]; 5 μM CDF, simultaneous modeling of AB and BA directions
  CDF clearance across Caco-2 cells, model based analysis, AB/BA combined, population estimate (RSE,%): 1.6 × 10^−5 (11.7) mL/min
Caco-2 cells [7]; apical exposure to 5 μM CDF, 5 occasions, 13 filters
  CDF clearance across Caco-2 cells, model independent analysis, AB, mean (CV,%): 1.6 × 10^−5 (30.3) mL/min
Caco-2 cells [7]; apical exposure to 5 μM CDF, two-compartment model
  CDF clearance across Caco-2 cells, model based analysis, AB, population estimate (RSE,%): 1.3 × 10^−5 (19.0) mL/min
Caco-2 cells [7]; basolateral exposure to 5 μM CDF, 5 occasions, 13 filters
  CDF clearance across Caco-2 cells, model independent analysis, BA, mean (CV,%): 2.1 × 10^−5 (3.3) mL/min
Caco-2 cells [7]; basolateral exposure to 5 μM CDF, two-compartment model
  CDF clearance across Caco-2 cells, model based analysis, BA, population estimate (RSE,%): 2.0 × 10^−5 (10.9) mL/min
[8]
  protein binding: 15 – 20%

## lucifer yellow
Caco-2 cells [9]
  lucifer yellow clearance: 8.7 ± 0.24 × 10^−5 mL/min
